Our source for the folding enthalpy and Tm values is the array DNA melting data of Ke et al. (doi:10.1101/2024.01.08.574731).

Data set [1] can be described thus: folding enthalpy; higher = less favourable; fluorescence melt of hairpins on a sequencing array, two-state fit. As to conditions: sodium 0.088 M. The gist of the method:
(§1)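 Hairpins were imaged by Cy3 fluorescence on a sequenced MiSeq flow cell with annealed Cy3 and quencher oligos, in 50 mM Na-HEPES pH 8.0, 25 mM NaCl, in 2.5 °C steps up to 60 °C. Bootstrapped two-state fits of normalised signals gave melting temperature and folding enthalpy. Four replicates were combined by inverse variance, and fitted temperatures were raised by 9.35 °C to match UV melts.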

A short description of data set [2]: melting temperature; fluorescence melt of hairpins on a sequencing array, two-state fit, raised by 9.35 °C to match UV melts. As to conditions: sodium 0.088 M. In short, it runs like this: as §1

Regarding GAGTCTGCGAAAGCACTC (((..(((....)))))), in data set [1], the folding enthalpy is -14.8 kcal/mol. Moreover, in data set [2], the Tm was determined as 30.4 °C.

As to GACCCCGGAAACGAGGCC (.((.((....)).)).), the folding enthalpy in data set [1] was -15 kcal/mol. Further, the Tm in data set [2] was determined as 27.5 °C.

Consider GCCGACCGAAAGGTAGGC (((.(((....))).))), for which the folding enthalpy in data set [1] was -37.5 kcal/mol. Further, in data set [2], the Tm turned out to be 69.3 °C.

Take GACCGAGGAAACTCAGTC (((.(((....))).))): in data set [1], the folding enthalpy is -21 kcal/mol. Moreover, the Tm in data set [2] turned out to be 34.4 °C.

Regarding GATCACCCCGTGATC ((((((...)))))), in data set [1], the folding enthalpy was -43.2 kcal/mol. Also, in data set [2], the Tm was 57.5 °C.

Consider GATCGGCGATCCGATC ((((((....)))))), for which the folding enthalpy in data set [1] is -35.3 kcal/mol. The Tm in data set [2] was determined as 55 °C.

For the sequence GTCGCACGAAAGTGAGAC (((.(((....))).))), the folding enthalpy in data set [1] was -30.6 kcal/mol. The Tm in data set [2] was 59.5 °C.

Turning to GATCATACTGATGATC ((((((....)))))), the folding enthalpy in data set [1] was -30.2 kcal/mol. Moreover, the Tm in data set [2] amounted to 46.3 °C.

With GCCCTTCGAAAGAACGGC (((.(((....))).))), the folding enthalpy in data set [1] was -29.7 kcal/mol. Further, the Tm in data set [2] was 42.2 °C.

Regarding GGTTGGTCGAAAGACACC (((..(((....)))))), the folding enthalpy in data set [1] is -17.3 kcal/mol. Further, the Tm in data set [2] turned out to be 37 °C.

Regarding CGTGCCCGGAAACGGACG (((..(((....)))))), the folding enthalpy in data set [1] was -14.8 kcal/mol. Further, the Tm in data set [2] is 32.9 °C.

As to GCCTAGCGAAAGCTACGC ((.((((....)))).)), the folding enthalpy in data set [1] was -19 kcal/mol. In addition, the Tm in data set [2] was 41.8 °C.

For GAGCCGACGAAAGTCCTC (((..(((....)))))), in data set [1], the folding enthalpy is -8.43 kcal/mol. Further, the Tm in data set [2] worked out at 27.9 °C.

In the case of GTCCTGGGAAACTGGGAC ((((..(....)..)))), in data set [1], the folding enthalpy was -26.5 kcal/mol. The Tm in data set [2] was 44.8 °C.

As for GGCATTGCGAAAGCAGCC (((..(((....)))))), the folding enthalpy in data set [1] was -16.4 kcal/mol. Moreover, in data set [2], the Tm came to 50.7 °C.

For GGTCTTGGAAACGAGACC (((((.(....).))))), the folding enthalpy in data set [1] was -37.6 kcal/mol. For the same sequence, in data set [2], the Tm was 51.9 °C.

Regarding GGTACTCGAAAGAGCACC (((.(((....))).))), the folding enthalpy in data set [1] is -34.8 kcal/mol. The Tm in data set [2] turned out to be 50.5 °C.

On to GACGGGGGAAACCCTGTC (((.(((....))).))), for which the folding enthalpy in data set [1] was -37.1 kcal/mol. Moreover, the Tm in data set [2] came to 54.4 °C.

GTACTGGCGAAAGCCTAC (((..(((....)))))): the folding enthalpy in data set [1] is -11 kcal/mol. In data set [2], the Tm is 26.3 °C.

Take GGGCGTTCGAAAGAACCC (((..(((....)))))): the folding enthalpy in data set [1] is -19.9 kcal/mol. The Tm in data set [2] was determined as 50.3 °C.

Consider GTATGCGAAAGCACGTAC ((((((....)))..))), for which, in data set [1], the folding enthalpy is -8.02 kcal/mol. Further, the Tm in data set [2] is 34.1 °C.

Turning to GATCCGTTTTCGGATC ((((((....)))))), the folding enthalpy in data set [1] is -42.2 kcal/mol. In addition, in data set [2], the Tm stood at 61.8 °C.

Consider GAGTGCGGAAACGTACTC ((((.((....)).)))), for which the folding enthalpy in data set [1] was -43.3 kcal/mol. Besides, in data set [2], the Tm was determined as 53.9 °C.

For GTCTAAGAAATTAGAC ((((((....)))))), the folding enthalpy in data set [1] was -25.8 kcal/mol. In addition, the Tm in data set [2] came out at 40.4 °C.

With GATCGAGCGTCGATC ((((((...)))))), the folding enthalpy in data set [1] is -31.7 kcal/mol. Also, the Tm in data set [2] amounted to 51 °C.

For the sequence GCGGGTCCCCGC ((((....)))), the folding enthalpy in data set [1] was -23.5 kcal/mol. For the same sequence, the Tm in data set [2] is 66.8 °C.

Regarding GGAATACGAAAGTAATCC (((.(((....))).))), the folding enthalpy in data set [1] is -28.8 kcal/mol. Moreover, in data set [2], the Tm is 40.1 °C.

In the case of GGCCATGGAAACGTGGTC (.(((.(....).))).), the folding enthalpy in data set [1] was -33.2 kcal/mol. The Tm in data set [2] amounted to 45.2 °C.

As for GAGACTGGAAACAGTCCC (.(((((....))))).), in data set [1], the folding enthalpy was -11 kcal/mol. Also, in data set [2], the Tm turned out to be 44.9 °C.

In the case of GCTAGGGGAAACCCTGGC ((.((((....)))).)), in data set [1], the folding enthalpy is -36.9 kcal/mol. Moreover, the Tm in data set [2] turned out to be 53.4 °C.

As for GGAGGCTCGAAAGAGTCC (((..(((....)))))), the folding enthalpy in data set [1] is -14.4 kcal/mol. In addition, the Tm in data set [2] came to 35.8 °C.

Turning to GATCTATTTTTAGATC ((((((....)))))), the folding enthalpy in data set [1] is -42.5 kcal/mol. The Tm in data set [2] was 44.3 °C.

As for ATGACGAAAGTCAT (((((....))))), the folding enthalpy in data set [1] was -19.1 kcal/mol. For the same sequence, in data set [2], the Tm is 56.8 °C.

As for GGTTCCGGAAACAGAACC (((((.(....).))))), the folding enthalpy in data set [1] was -35.7 kcal/mol. Moreover, the Tm in data set [2] turned out to be 41.1 °C.

As to GATCACACTGTGATC ((((((...)))))), the folding enthalpy in data set [1] was -41.8 kcal/mol. Moreover, the Tm in data set [2] was 55.6 °C.

On to GATACGGGAAACTGTATC (((((.(....).))))), for which the folding enthalpy in data set [1] is -37.1 kcal/mol. Further, the Tm in data set [2] was 43.8 °C.
